# Laboratory results taken from ChEMBL document CHEMBL2385008, “Inducers of hypoxic response: marine sesquiterpene quinones activate HIF-1” (2013).
# Active and inactive are the calls of the source. The rule behind the calls is not given here.
# Legend:
# [1] = tested on: T47D; test: Activation of HIF-1 (unknown origin) transfected in human T47D cells at 3 to 30 uM after 16 hrs by luciferase reporter gene assay; type: cell-based
# In short: (§1)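 T47D breast tumor cells grown in DMEM/F12 with L-glutamine, 10% FBS and penicillin/streptomycin, transfected with HIF-1 reporter pHRE3-TK-Luc; compound exposure 16 h. Luciferase activity normalized to untreated control as relative luciferase activity; 1,10-phenanthroline used as HIF-1 activator control. Mean + SD, n = 4.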
# [2] = tested on: MDA-MB-231; test: Cytotoxicity against human MDA-MB-231 cells assessed as growth inhibition at 3 to 30 uM after 48 hrs by SRB assay; type: functional, cell-based
# In short: (§2)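 T47D or MDA-MB-231 breast tumor cells (DMEM/F12, 10% FBS, penicillin/streptomycin) plated in 96-well format and exposed to compound for 48 h. Viability read by sulforhodamine B staining and expressed as % inhibition relative to untreated control. One representative experiment in triplicate, mean with SD.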
# [3] = tested on: T47D; test: Cytotoxicity against human T47D cells assessed as growth inhibition at 3 to 30 uM after 48 hrs by SRB assay; type: functional, cell-based; in short: as §2
# [4] = tested on: T47D; test: Activation of HIF-1 (unknown origin) transfected in human T47D cells at 10 uM after 16 hrs by luciferase reporter gene assay relative to control; type: cell-based; in short: as §1
# [5] = tested on: T47D; test: Cytotoxicity against human T47D cells assessed as growth inhibition at 30 uM after 48 hrs by SRB assay relative to control; type: functional; settings: read-out: GI; in short: as §2
# [6] = tested on: T47D; test: Activation of HIF-1 in human T47D cells assessed as increase in cellular VEGF production at 10 uM after 16 hrs by ELISA; type: cell-based
# In short: (§3)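 T47D cells treated at 10 μM for 16 h. VEGF protein measured by ELISA in conditioned medium (secreted) or cell lysate (cellular), normalized to cellular protein by micro BCA assay. Untreated medium control; 1,10-phenanthroline positive control. Mean + SD pooled from two independent experiments (n = 3); p < 0.05 versus untreated control flagged.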
# [7] = tested on: T47D; test: Activation of HIF-1 in human T47D cells assessed as increase in secreted VEGF production at 10 uM after 16 hrs by ELISA; type: cell-based; in short: as §3
# [8] = tested on: T47D (Homo sapiens); test: Activation of HIF-1 in human T47D cells assessed as increase in VEGF production at 10 uM after 16 hrs by ELISA
SMILES,Activity [1],growth inhibition (GI) [2],growth inhibition (GI) [3],Activity [4] [%],inhibition of growth at 30 µM [5] [%],Activity [6],Activity [7],Activity [8]
C=C1CCC[C@@]23OC4=C(C[C@]2(C)[C@H](C)CC[C@@]13C)C(=O)C(OC)=CC4=O,inactive,Dose-dependent effect,Dose-dependent effect,,,,,
COC1=CC(=O)C2=C(C[C@]3(C)[C@H](C)CC[C@]45C[C@@]4(C)CCC[C@]53O2)C1=O,inactive,Dose-dependent effect,Dose-dependent effect,,,,,
C=C1CCC[C@H]2[C@](C)(CC3=C(O)C(=O)C=C(OC)C3=O)[C@H](C)CC[C@@]12C (relative stereo),,Dose-dependent effect,Dose-dependent effect,830,60,Active,Active,Active
CC1(C)CCC[C@]2(C)[C@H]3Cc4cc(O)ccc4O[C@@]3(C)CC[C@@H]12,inactive,inactive,inactive,,,,,
COC1=CC(=O)C2=C(C[C@]3(O2)[C@@H](C)CC[C@H]2C(C)(C)CCC[C@@]23C)C1=O,inactive,Dose-dependent effect,Dose-dependent effect,,,,,
c1cnc2c(c1)ccc1cccnc12,,,,,,Active,Active,
C=C1CCC[C@H]2[C@](C)(CC3=C(O)C(=O)C=C(OC)C3=O)[C@@H](C)CC[C@]12C [ILIMAQUINONE],,Dose-dependent effect,Dose-dependent effect,930,56,Active,Active,Active
COC1=CC(=O)C2=C(C[C@@H]3[C@@]4(C)CCCC(C)(C)[C@@H]4CC[C@@]3(C)O2)C1=O,inactive,Dose-dependent effect,Dose-dependent effect,,,,,
COC(=O)c1cc2c(c(O)c1O)O[C@@]1(C2)[C@@H](C)CC[C@H]2C(C)(C)CCC[C@@]21C,inactive,Dose-dependent effect,Dose-dependent effect,,,,,
COC1=CC(=O)C(O)=C(C[C@]2(C)[C@H](C)CC[C@]34C[C@@]3(C)CCC[C@@H]24)C1=O,,Dose-dependent effect,Dose-dependent effect,1000,58,Active,Active,Active
